Experimental data reported in ChEMBL document CHEMBL1671680, “Pradimicin S, a highly soluble nonpeptidic small-size carbohydrate-binding antibiotic, is an anti-HIV drug lead for both microbicidal and systemic use” (Antimicrob Agents Chemother, 2010).
Activity calls are given as the source filed them. The calls are words filed in the database; no cut-off is given here.

Tests used:
[1] = test system: Human immunodeficiency virus 1; assay: Antiviral activity against R5 tropic HIV-1 clade B isolate US2 infected in human PBMC assessed as inhibition of viral replication […] by ELISA; assay type: functional, organism-based; settings: Human immunodeficiency virus 1, clade B isolate US2
Method in brief: (§1)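 PBMCs from healthy donors were stimulated with PHA (2 μg/ml) for 3 days, then seeded at 0.5 × 10^6 cells/well in RPMI 1640 with 10% FCS, IL-2 (25 U/ml) and compound. Virus was added at a final 250 pg p24/ml. Supernatant was taken at day 12 for p24 antigen ELISA.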

[2] = test system: Human immunodeficiency virus 1; assay: Antiviral activity against R5 tropic HIV-1 clade C isolate ETH2220 infected in human PBMC assessed as inhibition of viral replication after 12 days by ELISA; settings: Human immunodeficiency virus 1, clade C isolate ETH2220, 12 days
[3] = Binding affinity to HIV-1 3B gp120 assessed as dissociation rate constant after 6 mins by SPR analysis in presence of 10 mM CaCl2; parameters: species or system Human immunodeficiency virus 1
[4] = test system: PBMC; assay: Immunostimulatory activity against human PBMC assessed as IL-2 production at 21 uM after 72 hrs; assay type: functional, cell-based
Method in brief: (§2)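 Unstimulated PBMCs and PHA-blasts from three donors, in three independent experiments, cultured with test compound at 20 μg/ml (21 or 22 μM). Supernatants collected after 72 h. The cytokine profile was read on a Bio-Plex 27-plex human cytokine bead immunoassay, using beads coupled to cytokine-specific monoclonal antibodies and run per the kit instructions.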

[5] = test system: PBMC; assay: Immunostimulatory activity against human PBMC assessed as suppression of IL-2 production at 22 uM after 72 hrs; assay type: functional; method in brief: as §2
[6] = test system: PBMC; assay: Immunostimulatory activity against human PBMC assessed as suppression of IL-15 production at 22 uM after 72 hrs; assay type: functional; method in brief: as §2
[7] = test system: PBMC; assay: Immunostimulatory activity against human PBMC assessed as RANTES production at 22 uM after 72 hrs; assay type: functional, cell-based; method in brief: as §2
[8] = test system: PBMC; assay: Immunostimulatory activity against human PBMC assessed as suppression of IL-4 production at 22 uM after 72 hrs; assay type: functional; method in brief: as §2
[9] = test system: Human immunodeficiency virus 2; assay: Antiviral activity against X4 tropic HIV-2 BV-5061 W infected in human PBMC assessed as inhibition of viral replication […] by ELISA; assay type: functional, organism-based; settings: Human immunodeficiency virus 2, BV-5061
Method in brief: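 PHA-stimulated (2 μg/ml, 3 days) donor PBMC blasts seeded at 0.5 × 10^6 cells/well with compound dilutions in RPMI 1640 + 10% FCS + IL-2 (25 U/ml); virus added at 250 pg p24 or p27/ml final; supernatant p24 (HIV-1) or p27 (HIV-2) antigen measured by ELISA at day 12; EC50 from antigen reduction.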

[10] = test system: PBMC; assay: Immunostimulatory activity against human PBMC assessed as IP-10 production at 22 uM after 72 hrs; assay type: functional, cell-based; method in brief: as §2
[11] = test system: PBMC; assay: Immunostimulatory activity against human PBMC assessed as IP-10 production at 21 uM after 72 hrs; assay type: functional, cell-based; method in brief: as §2
[12] = test system: Human immunodeficiency virus 1; assay: Ratio of EC90 to EC50 for R5 tropic HIV-1 clade C isolate ETH2220 infected in human PBMC; assay type: functional
Method in brief: (§3)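 PBMCs from healthy donors were PHA-stimulated (2 μg/ml, 3 days, 37°C), then seeded at 0.5 × 10^6 per well with compound dilutions in RPMI 1640 with 10% FCS and IL-2 (25 U/ml). Virus was added at 250 pg p24 or p27/ml final. On day 12, supernatant HIV-1 p24 or HIV-2 p27 was measured by ELISA, giving EC50 and EC90.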

[13] = Antiviral activity against SIV mac251 infected in human Raji cells expressing DC-SIGN gene assessed as prevention of syncytium formation between persistently […]-infected Raji cells and uninfected human C8166 cells after 60 mins by ELISA; assay type: functional, cell-based, Simian immunodeficiency virus - mac; settings: Simian immunodeficiency virus, 251, Raji, 1 h
[14] = test system: Human immunodeficiency virus 1; assay: Binding affinity to HIV-1 3B gp120 assessed as association rate constant after 6 mins by SPR analysis in presence of 10 mM CaCl2
[15] = test system: PBMC; assay: Immunostimulatory activity against human PBMC assessed as eotoxin production at 22 uM after 72 hrs; assay type: functional, cell-based
Method in brief: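 In three independent experiments, PBMCs and PHA-blasts from three donors were cultured with compound for 72 h. Supernatants were analysed with a bead-based 27-plex human cytokine immunoassay covering interleukins, chemokines, growth factors, IFN-γ and TNF-α.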

[16] = test system: PBMC; assay: Immunostimulatory activity against human PBMC assessed as IL-4 production at 21 uM after 72 hrs; assay type: functional, cell-based; method in brief: as §2
[17] = test system: Human immunodeficiency virus 1; assay: Antiviral activity against X4 tropic HIV-1 group O isolate BCF06 infected in human PBMC assessed as inhibition of viral replication […] by ELISA; assay type: functional, organism-based; settings: Human immunodeficiency virus 1, group O isolate BCF06; method in brief: as §1
[18] = test system: Human immunodeficiency virus 1; assay: Ratio of EC90 to EC50 for X4 tropic HIV-1 clade D isolate UG270 infected in human PBMC; assay type: functional; method in brief: as §3
[19] = test system: PBMC; assay: Immunostimulatory activity against human PBMC assessed as IL-13 production at 22 uM after 72 hrs; assay type: functional, cell-based; method in brief: as §2
[20] = test system: Human immunodeficiency virus 1; assay: Antiviral activity against R5 tropic HIV-1 clade G isolate BCF-DIOUM infected in human PBMC assessed as inhibition of viral replication […] by ELISA; assay type: functional, organism-based; settings: Human immunodeficiency virus 1, clade G isolate BCF-DIOUM; method in brief: as §1
[21] = test system: Human immunodeficiency virus 1; assay: Antiviral activity against X4 tropic HIV-1 3B infected in human Raji cells expressing DC-SIGN gene assessed as prevention of syncytium formation between persistently HIV-1 3B-infected Raji cells and uninfected human C8166 cells after 36 to 42 hrs by microscopic analysis; assay type: functional, organism-based; settings: Human immunodeficiency virus 1, 3B
Method in brief: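 Raji/DC-SIGN cells exposed 60 min to HIV-1 IIIB (2.2 × 10^6 pg/ml p24), washed by two centrifugations, then plated with compound dilutions and C8166 cells (10^7/ml, 50 μl); cocultures at 37°C scored microscopically for syncytia at ~36–48 h.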

[22] = Binding affinity to HIV-1 HXB2 gp41 assessed as dissociation rate constant after 6 mins by SPR analysis in presence of 10 mM CaCl2; parameters: species or system Human immunodeficiency virus 1
[23] = test system: PBMC; assay: Immunostimulatory activity against human PBMC assessed as suppression of PDGF production at 22 uM after 72 hrs; assay type: functional
[24] = test system: PBMC; assay: Immunostimulatory activity against human PBMC assessed as MIP-1beta production at 22 uM after 72 hrs; assay type: functional, cell-based; method in brief: as §2
[25] = test system: Human immunodeficiency virus 1; assay: Antiviral activity against HIV-1 3B infected in human MT4 cells assessed as inhibition of virus-induced cytopathicity after 7 days by trypan blue staining; assay type: functional, organism-based; settings: Human immunodeficiency virus 1, 3B, MT4, 168 h
[26] = test system: PBMC; assay: Immunostimulatory activity against human PBMC assessed as suppression of IL-13 production at 22 uM after 72 hrs; assay type: functional; method in brief: as §2
[27] = test system: Human immunodeficiency virus 1; assay: Binding affinity to HIV-1 3B gp120 after 6 mins by SPR analysis
[28] = Binding affinity to HIV-1 3B gp120 after 6 mins by SPR analysis in presence of 10 mM CaCl2; parameters: species or system Human immunodeficiency virus 1
[29] = test system: Human immunodeficiency virus 1; assay: Antiviral activity against R5 tropic HIV-1 clade A/E isolate ID12 infected in human PBMC assessed as inhibition of viral replication after 12 days by ELISA; settings: Human immunodeficiency virus 1, clade A/E isolate ID12, 12 days

Row | Compound | EC50 [1] | EC50 [2] | Kd [3] | Activity [4] | fold change (FC) [5] | fold change (FC) [6] | Activity [7] | fold change (FC) [8] | EC50 [9] | Activity [10] | Activity [11] | Ratio [12] | IC50 [13] | Ka [14] | Activity [15] | Activity [16] | EC50 [17] | Ratio [18] | Activity [19] | EC50 [20] | other results
1 | CN[C@@H]1[C@H](O[C@@H]2OC[C@@H](O)[C@H](O)[C@H]2O)[C@@H](O)[C@H](O[C@H]2c3cc(C)c(C(=O)N[C@H](C)C(=O)O)c(O)c3-c3c(cc4c(c3O)C(=O)c3cc(OC)cc(O)c3C4=O)[C@@H]2O)O[C@@H]1C [PRADIMICIN A] | 6 µM | 10 µM | 6.1 ×10⁻³ /s | inactive | 4 | 2 | inactive | 2 | 4.3 µM | inactive | inactive | 2 | 16 µM | 1.49 ×10⁴ /M/s | inactive | inactive | 1.6 µM | 2 | inactive | 6.7 µM | EC50 [21]: 5.4 µM; Kd [22]: 2.91 ×10⁻² /s; fold change (FC) [23]: 2; Activity [24]: inactive; EC50 [25]: 5.2 µM; fold change (FC) [26]: 2; Activity [27]: inactive; Kd [28]: 0.41 µM; EC50 [29]: 4.7 µM
2 | CN[C@@H]1[C@H](O[C@@H]2O[C@H](CO)[C@@H](O)[C@H](OS(=O)(=O)O)[C@H]2O)[C@@H](O)[C@H](O[C@H]2c3cc(C)c(C(=O)N[C@H](C)C(=O)O)c(O)c3-c3c(cc4c(c3O)C(=O)c3cc(OC)cc(O)c3C4=O)[C@@H]2O)O[C@@H]1C [PRADIMICIN S] | 11 µM | 17 µM | 5.11 ×10⁻³ /s | inactive | 4 | 2 | inactive | 2 | 3.1 µM | inactive | inactive | 2 | 16 µM | 1.27 ×10⁴ /M/s | inactive | inactive | 4.4 µM | 2 | inactive | 17 µM | EC50 [21]: 5.1 µM; Kd [22]: 2.71 ×10⁻² /s; fold change (FC) [23]: 2; Activity [24]: inactive; EC50 [25]: 5 µM; fold change (FC) [26]: 2; Activity [27]: inactive; Kd [28]: 0.4 µM; EC50 [29]: 15 µM
